The source made the active and inactive calls. The calls are words filed in the database; no cut-off is given here.
Columns and labels:
[1] = target: Telomerase reverse transcriptase (Homo sapiens) (UniProt O14746); assay: Inhibition of telomerase activity in human H1299 cell free extract at 10 uM by modified TRAP assay
Method in brief: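 TRAP assay using total cell lysate from H1299 lung cancer cells as the telomerase source, with protein measured against BSA standards. Compounds tested at 10 µM. Controls were lysate without inhibitor (positive) and RNase A-treated extract without inhibitor (negative).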

NCI-H322M = assay: Cytotoxicity against human NCI-H322M cells assessed as cellular growth at 10 uM; format: functional
Method in brief: (§1)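 Single-dose screen run by the NCI across its 60-human-tumour-cell-line panel; growth recorded for each cell line.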

UO-31 = assay: Cytotoxicity against human UO31 cells assessed as cellular growth at 10 uM; format: functional
SF-539 = assay: Cytotoxicity against human SF539 cells assessed as cellular growth at 10 uM; format: functional; method in brief: as §1
OVCAR-4 = assay: Cytotoxicity against human OVCAR4 cells assessed as cellular growth at 10 uM; format: functional; method in brief: as §1
MDA-MB-231 = assay: Cytotoxicity against human MDA-MB-231 cells assessed as cellular growth at 10 uM; format: functional; method in brief: as §1
NCI-H226 = assay: Cytotoxicity against human NCI-H226 cells assessed as cellular growth at 10 uM; format: functional; method in brief: as §1
PC-3 = assay: Cytotoxicity against human PC3 cells assessed as cellular growth at 10 uM; format: functional; method in brief: as §1
SF-295 = assay: Cytotoxicity against human SF295 cells assessed as cellular growth at 10 uM; format: functional; method in brief: as §1
HCT-116 = assay: Cytotoxicity against human HCT116 cells assessed as cellular growth at 10 uM; format: functional; method in brief: as §1
SNB-19 = assay: Cytotoxicity against human SNB19 cells assessed as cellular growth at 10 uM; format: functional
OVCAR-8 = assay: Cytotoxicity against human OVCAR8 cells assessed as cellular growth at 10 uM; format: functional; method in brief: as §1
COLO 205 = assay: Cytotoxicity against human COLO205 cells assessed as cellular growth at 10 uM; format: functional; method in brief: as §1
HOP-92 = assay: Cytotoxicity against human HOP92 cells assessed as cellular growth at 10 uM; format: functional; method in brief: as §1
SN12C = assay: Cytotoxicity against human SN12C cells assessed as cellular growth at 10 uM; format: functional
EKVX = assay: Cytotoxicity against human EKVX cells assessed as cellular growth at 10 uM; format: functional; method in brief: as §1
DU-145 = assay: Cytotoxicity against human DU145 cells assessed as cellular growth at 10 uM; format: functional; method in brief: as §1
[2] = Growth of human H1299 cells at 100 uM 48 hrs by MTT assay; conditions: NCI-H1299, 48 h
OVCAR-3 = assay: Cytotoxicity against human OVCAR3 cells assessed as cellular growth at 10 uM; format: functional; method in brief: as §1
SF-268 = assay: Cytotoxicity against human SF268 cells assessed as cellular growth at 10 uM; format: functional; method in brief: as §1
Malme-3M = assay: Cytotoxicity against human MALME-3M cells assessed as cellular growth at 10 uM; format: functional; method in brief: as §1
SNB-75 = assay: Cytotoxicity against human SNB75 cells assessed as cellular growth at 10 uM; format: functional
NCI-H23 = assay: Cytotoxicity against human NCI-H23 cells assessed as cellular growth at 10 uM; format: functional; method in brief: as §1
[3] = Cytotoxicity against human Hs 578T cells assessed as cellular growth at 10 uM; format: functional; method in brief: as §1
SK-MEL-28 = assay: Cytotoxicity against human SK-MEL-28 cells assessed as cellular growth at 10 uM; format: functional; method in brief: as §1
SK-MEL-2 = assay: Cytotoxicity against human SK-MEL-2 cells assessed as cellular growth at 10 uM; format: functional; method in brief: as §1
[4] = target: Telomerase reverse transcriptase (Homo sapiens) (UniProt O14746); assay: Residual activity of human TERT in H1299 cells at 100 uM after 24 hrs by SEAP reporter gene assay
U-251 = assay: Cytotoxicity against human U251 cells assessed as cellular growth at 10 uM; format: functional
CAKI-1 = assay: Cytotoxicity against human Caki1 cells assessed as cellular growth at 10 uM; format: functional; method in brief: as §1
OVCAR-5 = assay: Cytotoxicity against human OVCAR5 cells assessed as cellular growth at 10 uM; format: functional; method in brief: as §1
A498 = assay: Cytotoxicity against human A498 cells assessed as cellular growth at 10 uM; format: functional; method in brief: as §1
[5] = Growth of human H1299 cells at 10 uM after 48 hrs by MTT assay; conditions: NCI-H1299, 48 h
A549 = assay: Cytotoxicity against human A549 cells assessed as cellular growth at 10 uM; format: functional; method in brief: as §1
HCT-15 = assay: Cytotoxicity against human HCT15 cells assessed as cellular growth at 10 uM; format: functional; method in brief: as §1
TK-10 = assay: Cytotoxicity against human TK10 cells assessed as cellular growth at 10 uM; format: functional
HL-60(TB) = assay: Cytotoxicity against human HL-60(TB) cells assessed as cellular growth at 10 uM; format: functional; method in brief: as §1
MOLT-4 = assay: Cytotoxicity against human MOLT4 cells assessed as cellular growth at 10 uM; format: functional; method in brief: as §1
NCI-H522 = assay: Cytotoxicity against human NCI-H522 cells assessed as cellular growth at 10 uM; format: functional; method in brief: as §1
M14 = assay: Cytotoxicity against human M14 cells assessed as cellular growth at 10 uM; format: functional; method in brief: as §1
HCC 2998 = assay: Cytotoxicity against human HCC2998 cells assessed as cellular growth at 10 uM; format: functional; method in brief: as §1
786-0 = assay: Cytotoxicity against human 786-0 cells assessed as cellular growth at 10 uM; format: functional; method in brief: as §1
IGROV-1 = assay: Cytotoxicity against human IGROV1 cells assessed as cellular growth at 10 uM; format: functional; method in brief: as §1
SK-OV-3 = assay: Cytotoxicity against human SKOV3 cells assessed as cellular growth at 10 uM; format: functional
BT-549 = assay: Cytotoxicity against human BT549 cells assessed as cellular growth at 10 uM; format: functional; method in brief: as §1
HOP-62 = assay: Cytotoxicity against human HOP62 cells assessed as cellular growth at 10 uM; format: functional; method in brief: as §1
NCI-H460 = assay: Cytotoxicity against human NCI-H460 cells assessed as cellular growth at 10 uM; format: functional; method in brief: as §1
[6] = Growth of human H1299 cells at 1 uM after 48 hrs by MTT assay; conditions: NCI-H1299, 48 h
UACC-62 = assay: Cytotoxicity against human UACC62 cells assessed as cellular growth at 10 uM; format: functional
T47D = assay: Cytotoxicity against human T47D cells assessed as cellular growth at 10 uM; format: functional
CCRF-CEM = assay: Cytotoxicity against human CCRF-CEM cells assessed as cellular growth at 10 uM; format: functional; method in brief: as §1
NCI/ADR-RES = assay: Cytotoxicity against human NCI/ADR-RES cells assessed as cellular growth at 10 uM; format: functional; method in brief: as §1
MDA-MB-468 = assay: Cytotoxicity against human MDA-MB-468 cells assessed as cellular growth at 10 uM; format: functional; method in brief: as §1
SK-MEL-5 = assay: Cytotoxicity against human SK-MEL-5 cells assessed as cellular growth at 10 uM; format: functional
ACHN = assay: Cytotoxicity against human ACHN cells assessed as cellular growth at 10 uM; format: functional; method in brief: as §1

Chain of Telomerase reverse transcriptase (Homo sapiens) (O14746 whole entry): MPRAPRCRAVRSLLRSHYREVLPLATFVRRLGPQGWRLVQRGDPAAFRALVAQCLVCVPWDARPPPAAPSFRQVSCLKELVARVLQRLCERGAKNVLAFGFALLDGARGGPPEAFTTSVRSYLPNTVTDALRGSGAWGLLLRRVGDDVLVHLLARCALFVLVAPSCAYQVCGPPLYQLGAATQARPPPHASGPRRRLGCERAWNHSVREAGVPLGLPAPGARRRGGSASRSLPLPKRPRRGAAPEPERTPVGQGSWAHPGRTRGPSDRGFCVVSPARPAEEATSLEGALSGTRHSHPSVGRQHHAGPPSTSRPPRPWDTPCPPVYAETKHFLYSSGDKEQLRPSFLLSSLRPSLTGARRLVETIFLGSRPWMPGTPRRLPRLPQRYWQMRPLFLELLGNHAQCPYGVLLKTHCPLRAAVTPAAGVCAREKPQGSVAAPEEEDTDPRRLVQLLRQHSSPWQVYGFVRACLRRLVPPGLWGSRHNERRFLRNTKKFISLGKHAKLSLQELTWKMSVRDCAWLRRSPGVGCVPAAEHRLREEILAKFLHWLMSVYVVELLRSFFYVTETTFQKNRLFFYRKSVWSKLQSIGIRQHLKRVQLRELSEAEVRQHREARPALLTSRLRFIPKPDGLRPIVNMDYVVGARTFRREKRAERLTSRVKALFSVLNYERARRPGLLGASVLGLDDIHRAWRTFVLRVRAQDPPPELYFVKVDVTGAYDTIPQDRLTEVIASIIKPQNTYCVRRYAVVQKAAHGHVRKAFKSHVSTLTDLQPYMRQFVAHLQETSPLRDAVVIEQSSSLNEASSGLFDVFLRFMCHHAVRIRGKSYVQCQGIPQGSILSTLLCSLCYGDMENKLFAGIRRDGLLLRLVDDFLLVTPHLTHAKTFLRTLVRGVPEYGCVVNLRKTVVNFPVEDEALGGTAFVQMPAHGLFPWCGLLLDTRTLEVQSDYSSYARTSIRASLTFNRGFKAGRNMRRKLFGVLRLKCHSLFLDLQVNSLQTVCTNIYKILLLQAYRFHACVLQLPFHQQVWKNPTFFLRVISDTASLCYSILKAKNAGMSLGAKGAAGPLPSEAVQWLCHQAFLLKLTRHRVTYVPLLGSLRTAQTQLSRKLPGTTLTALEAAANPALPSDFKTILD

Question: Which inhibition [1] does the source give for `Cc1ccc(C(=O)Nc2c(NC(=O)CN3CCN(C)CC3)ccc3c2C(=O)c2ccccc2C3=O)cc1` here?
Answer: inactive

Question: And the Activity (NCI-H322M)?
Answer: 72.6%

Question: And the Activity (UO-31)?
Answer: 70.66%

Question: And the Activity (SF-539)?
Answer: 62.68%

Question: And the Activity (OVCAR-4)?
Answer: 57.11%

Question: What about the Activity (MDA-MB-231) of the same compound?
Answer: 37%

Question: What about the Activity (NCI-H226) of the same compound?
Answer: 93.87%

Question: What about the Activity (PC-3) of the same compound?
Answer: 84.75%

Question: What about the Activity (SF-295) of the same compound?
Answer: 89.86%

Question: And the Activity (HCT-116)?
Answer: 8.37%

Question: What about the Activity (SNB-19) of the same compound?
Answer: 68.75%

Question: What about the Activity (OVCAR-8) of the same compound?
Answer: 46.43%

Question: What about the Activity (COLO 205) of the same compound?
Answer: 2.29%

Question: And the Activity (HOP-92)?
Answer: 90.68%

Question: What about the Activity (SN12C) of the same compound?
Answer: 63.31%

Question: And the Activity (EKVX)?
Answer: 78.07%

Question: And the Activity (DU-145)?
Answer: 82.12%

Question: And the growth, % of control at 100 µM [2]?
Answer: 3%

Question: What about the Activity (OVCAR-3) of the same compound?
Answer: -6.15%

Question: And the Activity (SF-268)?
Answer: 59.11%

Question: And the Activity (Malme-3M)?
Answer: 10.84%

Question: And the Activity (SNB-75)?
Answer: 82.17%

Question: What about the Activity (NCI-H23) of the same compound?
Answer: 89.52%

Question: What about the Activity [3] of the same compound?
Answer: 87.29%

Question: And the Activity (SK-MEL-28)?
Answer: -57.56%

Question: What about the Activity (SK-MEL-2) of the same compound?
Answer: 123.64%

Question: What about the residual activity [4] of the same compound?
Answer: 8%

Question: What about the Activity (U-251) of the same compound?
Answer: 22.38%

Question: And the Activity (CAKI-1)?
Answer: 69.76%

Question: What about the Activity (OVCAR-5) of the same compound?
Answer: 106.66%

Question: And the Activity (A498)?
Answer: 67.36%

Question: And the growth, % of control at 10 µM [5]?
Answer: 13%

Question: And the Activity (A549)?
Answer: 83.89%

Question: What about the Activity (HCT-15) of the same compound?
Answer: 27.47%

Question: And the Activity (TK-10)?
Answer: 101.93%

Question: What about the Activity (HL-60(TB)) of the same compound?
Answer: -8.54%

Question: What about the Activity (MOLT-4) of the same compound?
Answer: 26.04%

Question: What about the Activity (NCI-H522) of the same compound?
Answer: 88.21%

Question: What about the Activity (M14) of the same compound?
Answer: -60.04%

Question: And the Activity (HCC 2998)?
Answer: 28.97%

Question: And the Activity (786-0)?
Answer: 11.9%

Question: What about the Activity (IGROV-1) of the same compound?
Answer: 112.2%

Question: What about the Activity (SK-OV-3) of the same compound?
Answer: 108.91%

Question: And the Activity (BT-549)?
Answer: 91.88%

Question: What about the Activity (HOP-62) of the same compound?
Answer: 75.21%

Question: And the Activity (NCI-H460)?
Answer: 37.47%

Question: And the growth, % of control at 1 µM [6]?
Answer: 77%

Question: What about the Activity (UACC-62) of the same compound?
Answer: -20.65%

Question: And the Activity (T47D)?
Answer: 52.62%

Question: What about the Activity (CCRF-CEM) of the same compound?
Answer: 61.06%

Question: And the Activity (NCI/ADR-RES)?
Answer: 66.74%

Question: What about the Activity (MDA-MB-468) of the same compound?
Answer: 7.43%

Question: What about the Activity (SK-MEL-5) of the same compound?
Answer: 41.3%

Question: And the Activity (ACHN)?
Answer: 49.87%
